{"source": "ChEMBL document CHEMBL5033998", "about": "“Discovery of DDO-2213 as a Potent and Orally Bioavailable Inhibitor of the WDR5-Mixed Lineage Leukemia 1 Protein-Protein Interaction for the Treatment of MLL Fusion Leukemia” (J Med Chem, 2021)", "key": {"[1]": {"assay": "Tmax in Sprague-Dawley rat at 10 mg/kg, po measured upto 24 hrs by LC-MS/MS analysis", "assay_type": "ADME, organism-based", "settings": "in vivo", "outline": "(§1)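 Male SD rats, 6–8 weeks, 220 ± 30 g; single oral dose 10 mg/kg (n = 3). Plasma sampled at 0, 0.25, 0.5, 1, 2, 4, 6, 8 and 24 h, stored at −80 °C, quantified by LC-MS/MS; parameters reported as mean ± SEM.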"}, "MV4-11 [2]": {"system": "MV4-11", "assay": "Antitumor activity against human MV4-11 cells xenografted in Balb/c nude mouse assessed as tumor growth inhibition at 40 mg/kg, po administered daily for 21 days relative to control", "assay_type": "functional", "settings": "MV4-11, po, 504 h, time 21 day, read-out: TGI", "outline": "(§2)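 Female BALB/c nude mice (6–8 weeks) given ~5 × 10^6 MV4-11 cells in 0.2 mL PBS into the flank; at 100–150 mm3 randomized (6/group) to vehicle (0.9% saline) or 40, 80, 120 mg/kg oral (hydrochloride salt) daily for 21 days. Volume = length × width²/2 every other day; GI% = [1 − (TVt − TV0)/(CVt − CV0)] × 100%.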"}, "K562": {"system": "K562", "assay": "Antiproliferative activity against human K562 cells assessed as cell viability incubated for 72 hrs by CCK8 assay", "assay_type": "functional, cell-based", "settings": "K562, 72 h", "outline": "(§3)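 Cells seeded at 3000–6000 per well, exposed to inhibitor at several concentrations for 72 h; viability read with CCK8 kit. MV4-11 and K562 grown in modified IMDM + 10% FBS, pen/strep; MOLM-13 in RPMI-1640 + 10% FBS; HUVEC in modified DMEM + 10% FBS; 37 °C, 5% CO2. IC50 as mean ± SD of three independent experiments.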"}, "[3]": {"target": "T1, Histone-lysine N-methyltransferase 2A (Homo sapiens, UniProt Q03164)", "T1 sequence (Q03164 1-2718 limits assumed)": "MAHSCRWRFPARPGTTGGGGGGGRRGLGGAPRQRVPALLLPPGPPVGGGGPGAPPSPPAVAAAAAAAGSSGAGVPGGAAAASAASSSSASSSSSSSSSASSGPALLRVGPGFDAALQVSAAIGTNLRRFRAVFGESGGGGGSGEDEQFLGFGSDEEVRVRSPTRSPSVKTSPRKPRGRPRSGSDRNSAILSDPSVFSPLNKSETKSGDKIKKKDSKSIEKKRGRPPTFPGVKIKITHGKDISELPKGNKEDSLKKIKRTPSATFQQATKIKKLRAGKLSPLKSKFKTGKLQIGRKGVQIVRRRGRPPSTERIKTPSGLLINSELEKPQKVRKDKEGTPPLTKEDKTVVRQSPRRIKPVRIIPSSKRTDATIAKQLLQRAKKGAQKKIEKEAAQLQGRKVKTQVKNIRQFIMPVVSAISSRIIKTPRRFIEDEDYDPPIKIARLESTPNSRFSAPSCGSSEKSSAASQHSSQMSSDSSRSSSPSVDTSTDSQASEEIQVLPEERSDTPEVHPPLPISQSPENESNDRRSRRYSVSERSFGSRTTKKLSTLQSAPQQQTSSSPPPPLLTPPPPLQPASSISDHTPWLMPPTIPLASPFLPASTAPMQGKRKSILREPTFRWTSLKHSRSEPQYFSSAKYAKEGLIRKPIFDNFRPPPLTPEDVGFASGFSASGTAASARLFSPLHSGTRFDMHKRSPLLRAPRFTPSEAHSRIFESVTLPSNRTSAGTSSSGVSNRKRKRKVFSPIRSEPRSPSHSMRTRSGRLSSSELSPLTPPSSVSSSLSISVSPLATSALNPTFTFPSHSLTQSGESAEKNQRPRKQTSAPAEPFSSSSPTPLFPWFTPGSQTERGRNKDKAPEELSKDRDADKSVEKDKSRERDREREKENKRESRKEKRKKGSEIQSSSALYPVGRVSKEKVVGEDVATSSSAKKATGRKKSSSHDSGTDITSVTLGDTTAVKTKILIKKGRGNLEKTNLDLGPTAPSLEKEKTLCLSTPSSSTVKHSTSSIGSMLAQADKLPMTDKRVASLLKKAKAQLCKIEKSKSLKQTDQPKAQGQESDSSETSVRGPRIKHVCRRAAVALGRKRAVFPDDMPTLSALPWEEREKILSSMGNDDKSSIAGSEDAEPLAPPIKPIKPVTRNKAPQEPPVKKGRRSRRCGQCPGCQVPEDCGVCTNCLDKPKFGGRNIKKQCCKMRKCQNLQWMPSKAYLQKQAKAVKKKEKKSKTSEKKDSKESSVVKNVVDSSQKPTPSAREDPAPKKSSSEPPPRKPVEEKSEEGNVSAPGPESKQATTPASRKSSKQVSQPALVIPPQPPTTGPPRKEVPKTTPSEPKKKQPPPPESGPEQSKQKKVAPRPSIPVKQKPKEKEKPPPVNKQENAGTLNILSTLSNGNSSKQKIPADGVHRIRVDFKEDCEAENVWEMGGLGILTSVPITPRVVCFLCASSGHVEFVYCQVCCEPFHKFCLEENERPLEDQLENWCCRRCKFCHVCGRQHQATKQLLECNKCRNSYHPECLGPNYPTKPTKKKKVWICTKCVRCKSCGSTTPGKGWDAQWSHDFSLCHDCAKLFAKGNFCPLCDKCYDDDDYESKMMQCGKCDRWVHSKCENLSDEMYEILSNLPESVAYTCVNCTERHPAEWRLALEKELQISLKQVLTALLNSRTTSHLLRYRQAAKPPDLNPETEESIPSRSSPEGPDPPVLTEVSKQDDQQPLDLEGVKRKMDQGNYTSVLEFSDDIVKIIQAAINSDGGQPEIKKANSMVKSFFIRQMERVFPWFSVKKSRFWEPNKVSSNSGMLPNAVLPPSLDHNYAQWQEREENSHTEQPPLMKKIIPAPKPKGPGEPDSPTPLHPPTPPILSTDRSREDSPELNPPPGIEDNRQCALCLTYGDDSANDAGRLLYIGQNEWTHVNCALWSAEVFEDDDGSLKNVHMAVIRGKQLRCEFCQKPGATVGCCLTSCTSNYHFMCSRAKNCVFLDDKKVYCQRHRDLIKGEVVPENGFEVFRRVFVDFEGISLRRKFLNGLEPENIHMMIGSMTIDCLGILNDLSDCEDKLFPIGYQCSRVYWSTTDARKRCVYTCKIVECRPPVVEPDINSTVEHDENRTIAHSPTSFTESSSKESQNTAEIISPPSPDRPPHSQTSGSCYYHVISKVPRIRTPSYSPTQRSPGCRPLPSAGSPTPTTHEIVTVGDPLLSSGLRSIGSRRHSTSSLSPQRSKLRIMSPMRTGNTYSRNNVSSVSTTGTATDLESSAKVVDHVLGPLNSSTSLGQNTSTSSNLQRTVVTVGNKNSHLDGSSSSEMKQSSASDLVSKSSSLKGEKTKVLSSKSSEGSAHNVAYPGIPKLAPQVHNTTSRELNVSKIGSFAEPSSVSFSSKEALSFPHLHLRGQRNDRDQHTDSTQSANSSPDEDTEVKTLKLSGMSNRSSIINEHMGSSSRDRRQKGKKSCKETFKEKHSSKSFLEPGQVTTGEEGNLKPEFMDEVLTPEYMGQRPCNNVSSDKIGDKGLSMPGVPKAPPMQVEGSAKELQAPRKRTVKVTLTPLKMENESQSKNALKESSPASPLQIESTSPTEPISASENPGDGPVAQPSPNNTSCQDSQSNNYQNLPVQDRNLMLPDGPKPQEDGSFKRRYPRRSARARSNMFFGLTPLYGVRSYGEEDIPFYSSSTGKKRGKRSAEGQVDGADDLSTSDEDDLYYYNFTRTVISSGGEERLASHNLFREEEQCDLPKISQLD", "T1 sequence (Q03164 2719-3969 limits assumed)": "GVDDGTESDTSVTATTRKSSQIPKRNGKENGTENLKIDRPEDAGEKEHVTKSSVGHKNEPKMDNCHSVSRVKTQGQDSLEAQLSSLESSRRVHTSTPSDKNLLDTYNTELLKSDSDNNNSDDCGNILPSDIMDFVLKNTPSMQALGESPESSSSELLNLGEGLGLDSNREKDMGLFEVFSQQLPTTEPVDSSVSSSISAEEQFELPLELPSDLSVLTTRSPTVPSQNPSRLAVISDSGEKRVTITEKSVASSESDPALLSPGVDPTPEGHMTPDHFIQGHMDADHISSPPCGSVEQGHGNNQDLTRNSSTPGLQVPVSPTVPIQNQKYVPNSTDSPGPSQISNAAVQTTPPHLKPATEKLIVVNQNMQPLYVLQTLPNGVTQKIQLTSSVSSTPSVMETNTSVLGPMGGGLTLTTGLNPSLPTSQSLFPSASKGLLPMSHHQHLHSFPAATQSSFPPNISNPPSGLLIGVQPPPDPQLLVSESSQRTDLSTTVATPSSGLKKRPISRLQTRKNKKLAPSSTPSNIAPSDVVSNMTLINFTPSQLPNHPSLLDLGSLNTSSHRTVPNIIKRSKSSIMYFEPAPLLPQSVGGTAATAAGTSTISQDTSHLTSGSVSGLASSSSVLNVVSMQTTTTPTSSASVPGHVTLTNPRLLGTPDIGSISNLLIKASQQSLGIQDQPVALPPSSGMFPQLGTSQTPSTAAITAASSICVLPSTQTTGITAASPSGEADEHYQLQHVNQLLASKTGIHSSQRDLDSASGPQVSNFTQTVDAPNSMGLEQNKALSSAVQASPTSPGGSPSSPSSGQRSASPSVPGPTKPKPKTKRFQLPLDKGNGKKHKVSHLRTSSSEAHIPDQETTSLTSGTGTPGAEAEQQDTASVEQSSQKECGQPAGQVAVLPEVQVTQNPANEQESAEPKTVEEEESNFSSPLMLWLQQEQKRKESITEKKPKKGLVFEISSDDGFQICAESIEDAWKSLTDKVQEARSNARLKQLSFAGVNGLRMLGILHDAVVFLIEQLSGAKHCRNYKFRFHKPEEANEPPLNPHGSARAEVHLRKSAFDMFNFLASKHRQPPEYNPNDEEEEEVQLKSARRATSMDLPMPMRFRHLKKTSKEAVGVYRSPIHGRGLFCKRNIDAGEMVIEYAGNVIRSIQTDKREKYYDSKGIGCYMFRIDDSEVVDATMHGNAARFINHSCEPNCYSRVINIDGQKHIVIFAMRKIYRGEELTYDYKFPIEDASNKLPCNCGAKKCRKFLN", "assay": "Inhibition of MLL1 (unknown origin) in human MV4-11 cells assessed as decrease in Hoxa9 mRNA level at 1 to 10 uM measured after 7 days by RT-PCR analysis", "settings": "dose 1-10 µM, time 7.0 day"}, "[4]": {"assay": "Toxicity in Balb/c nude mouse xenografted with human MV4-11 cells assessed as tolerability at 40 to 120 mg/kg, po administered daily for 21 days relative to control", "assay_type": "organism-based", "settings": "in vivo, 504 h", "outline": "(§4)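 Nude BALB/c females bearing MV4-11 xenografts, dosed orally each day for 21 days at 40, 80 or 120 mg/kg, saline vehicle controls (6 mice/group); body weight recorded every other day.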"}, "[5]": {"target": "T1, Histone-lysine N-methyltransferase 2A", "assay": "Inhibition of MLL1 (unknown origin) in human MV4-11 cells assessed as decrease in H3Kme1 level at 1 to 10 uM measured after 7 days by Western blot analysis", "assay_type": "cell-based", "settings": "dose 1-10 µM, time 7.0 day", "outline": "(§5)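 MV4-11 cells exposed to 1, 2.5, 5 and 10 μM; H3K4me1/me2/me3 assessed by Western blot with histone H3 as loading control. Blots blocked in 1% BSA 1 h, primary antibody overnight at 4 °C, DyLight 800 secondary 1 h at 37 °C, infrared imaging.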"}, "[6]": {"assay": "Apparent volume of distribution in Sprague-Dawley rat at 10 mg/kg, po measured upto 24 hrs by LC-MS/MS analysis", "assay_type": "ADME, organism-based", "settings": "in vivo, read-out: Vz/F", "outline": "as §1"}, "[7]": {"target": "T1, Histone-lysine N-methyltransferase 2A", "assay": "Inhibition of MLL1 (unknown origin) in human MV4-11 cells assessed as decrease in H3Kme3 level at 1 to 10 uM measured after 7 days by Western blot analysis", "assay_type": "cell-based", "outline": "as §5"}, "[8]": {"assay": "Half life in Sprague-Dawley rat at 2 mg/kg, iv measured upto 24 hrs by LC-MS/MS analysis", "assay_type": "ADME, organism-based", "settings": "in vivo"}, "[9]": {"assay": "AUC (0 to t) in Sprague-Dawley rat at 10 mg/kg, po measured upto 24 hrs by LC-MS/MS analysis", "assay_type": "ADME, organism-based", "parameters": "route oral, dose 10 mg/kg, time <=24", "settings": "in vivo", "outline": "as §1"}, "[10]": {"target": "T1, Histone-lysine N-methyltransferase 2A", "assay": "Inhibition of MLL1 (unknown origin) in human MV4-11 cells assessed as decrease in H3Kme2 level at 1 to 10 uM measured after 7 days by Western blot analysis", "assay_type": "cell-based", "outline": "as §5"}, "MV4-11 [11]": {"system": "MV4-11", "assay": "Antitumor activity against human MV4-11 cells xenografted in Balb/c nude mouse assessed as tumor weight inhibition at 80 mg/kg, po administered daily for 21 days relative to control", "assay_type": "functional", "settings": "MV4-11, po, 504 h", "outline": "(§6)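 MV4-11 flank xenografts (~5 × 10^6 cells) in female BALB/c nude mice, 6 per group; daily oral dosing (40, 80, 120 mg/kg) or saline vehicle for 21 days, then tumors excised and weighed.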"}, "[12]": {"assay": "Metabolic stability in human liver microsomes assessed as half life at 1 uM in presence of NADPH by LC-MS/MS analysis", "assay_type": "ADME, Microsome", "outline": "(§7)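 Compound at 1 μM preincubated 5 min at 37 °C with human or rat liver microsomes (0.7 mg/mL) in 100 mM PBS pH 7.4; reaction started with 1 mM NADPH.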"}, "MV4-11 [13]": {"system": "MV4-11", "assay": "Antitumor activity against human MV4-11 cells xenografted in Balb/c nude mouse assessed as tumor growth inhibition at 120 mg/kg, po administered daily for 21 days relative to control", "assay_type": "functional", "settings": "MV4-11, po, 504 h, time 21 day, read-out: TGI", "outline": "as §2"}, "MOLM-13": {"system": "MOLM-13", "assay": "Antiproliferative activity against human MOLM-13 cells assessed as cell viability incubated for 72 hrs by CCK8 assay", "assay_type": "functional, cell-based", "settings": "MOLM-13, 72 h", "outline": "as §3"}, "[14]": {"assay": "Metabolic stability in rat liver microsomes assessed as half life at 1 uM in presence of NADPH by LC-MS/MS analysis", "assay_type": "ADME, Microsome", "outline": "as §7"}, "[15]": {"target": "Histone-lysine N-methyltransferase EZH2 (Homo sapiens, UniProt Q15910)", "sequence (Q15910 whole entry)": "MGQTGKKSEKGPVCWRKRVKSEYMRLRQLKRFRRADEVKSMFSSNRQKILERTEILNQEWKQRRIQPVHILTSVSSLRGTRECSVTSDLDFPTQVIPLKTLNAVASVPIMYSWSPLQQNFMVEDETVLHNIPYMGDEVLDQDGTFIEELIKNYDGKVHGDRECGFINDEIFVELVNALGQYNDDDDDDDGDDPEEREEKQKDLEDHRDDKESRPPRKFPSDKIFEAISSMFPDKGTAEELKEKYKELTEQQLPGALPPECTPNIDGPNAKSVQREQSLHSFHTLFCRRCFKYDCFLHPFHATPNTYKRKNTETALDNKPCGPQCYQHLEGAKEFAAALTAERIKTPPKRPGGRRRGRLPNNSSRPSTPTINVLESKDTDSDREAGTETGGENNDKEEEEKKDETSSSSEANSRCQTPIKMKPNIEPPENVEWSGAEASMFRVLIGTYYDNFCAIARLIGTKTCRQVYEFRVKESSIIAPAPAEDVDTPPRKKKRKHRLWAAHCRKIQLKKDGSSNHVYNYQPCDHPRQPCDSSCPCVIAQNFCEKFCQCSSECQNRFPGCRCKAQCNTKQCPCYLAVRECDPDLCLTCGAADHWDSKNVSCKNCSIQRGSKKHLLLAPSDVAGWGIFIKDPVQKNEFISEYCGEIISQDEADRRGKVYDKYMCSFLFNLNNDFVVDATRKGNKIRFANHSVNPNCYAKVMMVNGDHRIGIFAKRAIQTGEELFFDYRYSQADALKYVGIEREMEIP", "assay": "Inhibition of EZH2 (unknown origin) assessed as effect on H3K27 methylation incubated for 30 mins by Alphascreen assay", "outline": "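AlphaScreen: enzyme, SAM and compound mixed in 10 mM PBS for 30 min at room temperature; acceptor beads and substrate antibody added, 30 min at room temperature, then streptavidin donor beads; read on AlphaScreen reader.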"}, "[16]": {"assay": "Cmax in Sprague-Dawley rat at 10 mg/kg, po measured upto 24 hrs by LC-MS/MS analysis", "assay_type": "ADME, organism-based", "parameters": "route oral, dose 10 mg/kg, time <=24", "settings": "in vivo", "outline": "as §1"}, "[17]": {"assay": "AUC (0 to t) in Sprague-Dawley rat at 2 mg/kg, iv measured upto 24 hrs by LC-MS/MS analysis", "assay_type": "ADME, organism-based", "parameters": "route intravenous, dose 2 mg/kg, time <=24", "settings": "in vivo"}, "[18]": {"assay": "Toxicity in Balb/c nude mouse xenografted with human MV4-11 cells assessed as body weight loss at 40 to 120 mg/kg, po administered daily for 21 days relative to control", "assay_type": "organism-based", "settings": "in vivo, 504 h", "outline": "as §4"}, "MV4-11 [19]": {"system": "MV4-11", "assay": "Antitumor activity against human MV4-11 cells xenografted in Balb/c nude mouse assessed as tumor weight inhibition at 120 mg/kg, po administered daily for 21 days relative to control", "assay_type": "functional", "settings": "MV4-11, po, 504 h", "outline": "as §6"}, "[20]": {"assay": "Oral bioavailability in Sprague-Dawley rat at 10 mg/kg measured upto 24 hrs by LC-MS/MS analysis", "assay_type": "ADME, organism-based", "settings": "in vivo", "outline": "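Bioavailability from paired rat groups (male SD, n = 3 each): 10 mg/kg oral vs 2 mg/kg i.v.; plasma sampled to 24 h and measured by LC-MS/MS.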"}, "[21]": {"assay": "Permeability of compound at pH 7.4 incubated for 4 hrs by PAMPA assay", "assay_type": "ADME", "settings": "read-out: permeability", "outline": "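Double-sink PAMPA: compound diluted in pH 7.4 donor buffer, permeation through artificial membrane to acceptor over 4 h at 25 °C; donor and acceptor read by UV; mean ± SD of three independent experiments.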"}, "MV4-11 [22]": {"system": "MV4-11", "assay": "Antiproliferative activity against human MV4-11 cells assessed as cell viability incubated for 72 hrs by CCK8 assay", "assay_type": "functional, cell-based", "settings": "MV4-11, 72 h", "outline": "as §3"}}, "note": "Activity calls are given as the source filed them. No cut-off for these calls is given here."}
{"smiles": "CN1CCN(c2cc(F)c(-c3ccc(C(=O)N(C)C)cc3)cc2Nc2ncnc(Cl)c2N)CC1", "values": [{"measurement": "Tmax", "setting": "[1]", "value": 2, "unit": "h"}, {"measurement": "inhibition in vivo at 40 mg/kg", "setting": "MV4-11 [2]", "value": 39.4, "unit": "%"}, {"measurement": "IC50", "setting": "K562", "value": "> 100", "unit": "µM"}, {"measurement": "inhibition", "setting": "[3]", "value": "Dose-Dependent Effect"}, {"measurement": "Activity", "setting": "[4]", "value": "Non-Toxic"}, {"measurement": "inhibition", "setting": "[5]", "value": "Dose-Dependent Effect"}, {"measurement": "Vd/F", "setting": "[6]", "value": 37.1, "unit": "L/kg"}, {"measurement": "inhibition", "setting": "[7]", "value": "Active"}, {"measurement": "half-life", "setting": "[8]", "value": 1.7, "unit": "h"}, {"measurement": "AUC(0-t) at 24 h", "setting": "[9]", "value": 1320, "unit": "ng·h/mL"}, {"measurement": "inhibition", "setting": "[10]", "value": "Active"}, {"measurement": "inhibition in vivo at 80 mg/kg", "setting": "MV4-11 [11]", "value": 51.6, "unit": "%"}, {"measurement": "half-life at 1 µM", "setting": "[12]", "value": 1.17, "unit": "h"}, {"measurement": "inhibition in vivo at 120 mg/kg", "setting": "MV4-11 [13]", "value": 54.5, "unit": "%"}, {"measurement": "IC50", "setting": "MOLM-13", "value": 13.1, "unit": "µM"}, {"measurement": "half-life at 1 µM", "setting": "[14]", "value": 1.1, "unit": "h"}, {"measurement": "IC50", "setting": "[15]", "value": "> 100", "unit": "µM"}, {"measurement": "Cmax", "setting": "[16]", "value": 159, "unit": "ng/mL"}, {"measurement": "AUC(0-t) at 24 h", "setting": "[17]", "value": 411, "unit": "ng·h/mL"}, {"measurement": "Activity", "setting": "[18]", "value": "Non-Toxic"}, {"measurement": "inhibition in vivo at 120 mg/kg", "setting": "MV4-11 [19]", "value": 56.8, "unit": "%"}, {"measurement": "bioavailability", "setting": "[20]", "value": 82.1, "unit": "%"}, {"measurement": "Papp at 4 h", "setting": "[21]", "value": 20.2, "unit": "×10⁻⁶ cm/s"}, {"measurement": "IC50", "setting": "MV4-11 [22]", "value": 12.6, "unit": "µM"}]}
